In ChEMBL document CHEMBL1122837, “Angiotensin converting enzyme inhibitors: N-substituted D-glutamic acid gamma dipeptides” (J Med Chem, 1985):

Legend:
Rattus norvegicus [1] = experiment: Percent inhibitory activity against angiotensin I pressor response 2 hr after peroral administration at dose 1 mg/kg; assay type: functional; details: route oral
In short: (§1)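 Normotensive rats were dosed orally. The angiotensin I pressor response was followed, and the maximum percent inhibition 2 h after administration was reported.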

Rattus norvegicus [2] = experiment: Percent inhibitory activity against angiotensin I pressor response 15 min after intravenous administration at dose 0.1 mg/kg; assay type: functional; details: 0.25 h
In short: (§2)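 Normotensive rats received the test compound intravenously. The angiotensin I pressor response was measured 15 min after dosing and reported as percent inhibition.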

[3] = biological target: T1, Angiotensin-converting enzyme (Oryctolagus cuniculus, UniProt P12822); experiment: In vitro inhibition of angiotensin I converting enzyme from rabbit lung; assay type: tissue-based
T1 sequence (P12822 whole entry): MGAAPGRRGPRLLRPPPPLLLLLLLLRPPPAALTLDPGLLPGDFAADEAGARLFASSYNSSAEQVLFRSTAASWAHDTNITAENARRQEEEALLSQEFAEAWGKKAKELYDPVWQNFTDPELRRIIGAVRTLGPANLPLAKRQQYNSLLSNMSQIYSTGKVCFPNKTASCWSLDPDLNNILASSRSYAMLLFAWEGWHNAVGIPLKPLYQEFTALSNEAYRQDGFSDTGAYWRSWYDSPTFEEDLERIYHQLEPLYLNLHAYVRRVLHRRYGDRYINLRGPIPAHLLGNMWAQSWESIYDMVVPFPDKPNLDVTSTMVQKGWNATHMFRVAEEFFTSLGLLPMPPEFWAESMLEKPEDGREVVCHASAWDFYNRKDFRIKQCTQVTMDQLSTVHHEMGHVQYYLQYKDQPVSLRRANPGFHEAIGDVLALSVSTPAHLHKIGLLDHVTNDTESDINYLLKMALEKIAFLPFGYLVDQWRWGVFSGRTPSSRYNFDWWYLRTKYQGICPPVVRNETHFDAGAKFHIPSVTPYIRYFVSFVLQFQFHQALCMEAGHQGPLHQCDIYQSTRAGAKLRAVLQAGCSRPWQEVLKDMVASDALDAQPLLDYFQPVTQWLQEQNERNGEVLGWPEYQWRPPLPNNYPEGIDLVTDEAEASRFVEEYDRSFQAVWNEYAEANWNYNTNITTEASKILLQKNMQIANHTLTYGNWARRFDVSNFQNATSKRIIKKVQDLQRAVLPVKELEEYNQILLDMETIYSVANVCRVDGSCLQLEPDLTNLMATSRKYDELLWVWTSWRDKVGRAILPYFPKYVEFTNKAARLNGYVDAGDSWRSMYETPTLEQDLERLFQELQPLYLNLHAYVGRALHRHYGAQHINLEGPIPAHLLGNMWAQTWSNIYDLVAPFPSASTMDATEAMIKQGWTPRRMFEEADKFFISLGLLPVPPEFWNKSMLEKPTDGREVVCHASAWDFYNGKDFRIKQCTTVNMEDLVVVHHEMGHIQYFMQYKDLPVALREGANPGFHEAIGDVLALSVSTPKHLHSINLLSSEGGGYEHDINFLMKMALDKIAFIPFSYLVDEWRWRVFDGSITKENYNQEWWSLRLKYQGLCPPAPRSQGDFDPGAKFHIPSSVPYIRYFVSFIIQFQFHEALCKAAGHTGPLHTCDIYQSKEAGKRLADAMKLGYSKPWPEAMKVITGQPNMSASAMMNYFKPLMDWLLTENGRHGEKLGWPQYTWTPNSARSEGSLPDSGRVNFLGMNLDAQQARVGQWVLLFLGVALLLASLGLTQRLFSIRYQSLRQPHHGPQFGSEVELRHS

Rattus norvegicus [4] = experiment: Percent inhibitory activity against angiotensin I pressor response 2 hr after peroral administration at dose 10 mg/kg; assay type: functional; details: route oral; in short: as §1
Rattus norvegicus [5] = experiment: Percent inhibitory activity against angiotensin I pressor response 15 min after intravenous administration at dose 1 mg/kg; assay type: functional; details: 0.25 h; in short: as §2

Compound	IC50 [3] [µM]	also measured
O=C(NC(CCC(=O)N1c2ccccc2C[C@@H]1C(=O)O)C(=O)O)OCc1ccccc1 (some centres undefined)	0.007	inhibition in vivo at 1 mg/kg (Rattus norvegicus [1]): 0%; inhibition in vivo at 0.1 mg/kg (Rattus norvegicus [2]): 70%
O=C(N[C@@H](CCC(=O)N1c2ccccc2CC1C(=O)O)C(=O)O)OCc1ccccc1 (some centres undefined)	0.5	–
O=C(Nc1ccccc1)N[C@H](CCC(=O)N1c2ccccc2C[C@H]1C(=O)O)C(=O)O	0.044	–
O=C(N[C@H](CCC(=O)N1CCC[C@H]1C(=O)O)C(=O)O)OCc1ccccc1	0.05	–
O=C(N[C@H](CCC(=O)N1c2ccccc2C[C@H]1C(=O)OCc1cccnc1)C(=O)O)OCc1ccccc1	0.35	inhibition in vivo at 10 mg/kg (Rattus norvegicus [4]): 15%; inhibition in vivo at 1 mg/kg (Rattus norvegicus [5]): 70%
O=C(N[C@H](CCC(=O)N1c2ccccc2C[C@H]1C(=O)O)C(=O)O)c1cccnc1	0.024	inhibition in vivo at 1 mg/kg (Rattus norvegicus [1]): 0%; inhibition in vivo at 0.1 mg/kg (Rattus norvegicus [2]): 79%
CCOC(=O)[C@@H](CCC(=O)N1c2ccccc2C[C@H]1C(=O)O)NC(=O)c1cccnc1	2.2	inhibition in vivo at 10 mg/kg (Rattus norvegicus [4]): 30%; inhibition in vivo at 1 mg/kg (Rattus norvegicus [5]): 100%
O=C(O)CN(C(=O)CC[C@@H](NC(=O)OCc1ccccc1)C(=O)O)C1CCCC1	0.04	–
CCOC(=O)[C@@H]1Cc2ccccc2N1C(=O)CC[C@@H](NC(=O)OCc1ccccc1)C(=O)O	4.7	–
O=C(O)[C@@H](CCC(=O)N1c2ccccc2C[C@H]1C(=O)O)NS(=O)(=O)Cc1ccccc1	0.029	–
CN(C)CCCOC(=O)[C@@H]1Cc2ccccc2N1C(=O)CC[C@@H](NC(=O)OCc1ccccc1)C(=O)O	0.037	–
O=C(O)[C@@H](CCC(=O)N1c2ccccc2C[C@H]1C(=O)O)N(Cc1ccccc1)C(=O)OCc1ccccc1	10	–
O=C(N[C@H](CCC(=O)N1c2ccccc2C[C@H]1C(=O)O)C(=O)O)c1ccccc1	0.028	inhibition in vivo at 0.1 mg/kg (Rattus norvegicus [2]): 55%
CC(=O)N[C@H](CCC(=O)N1c2ccccc2C[C@H]1C(=O)O)C(=O)O	0.095	–
O=C1OCN(C(=O)OCc2ccccc2)[C@@H]1CCC(=O)N1c2ccccc2C[C@H]1C(=O)O	0.052	–
O=C(N[C@H](CCC(=O)N1[C@H](C(=O)O)C[C@@H]2CCCC[C@@H]21)C(=O)O)OCc1ccccc1	0.0027	–
O=C(N[C@H](CCC(=O)N1Cc2ccccc2C[C@H]1C(=O)O)C(=O)O)OCc1ccccc1	0.014	–
COc1ccc(N(CC(=O)O)C(=O)CC[C@@H](NC(=O)OCc2ccccc2)C(=O)O)cc1OC	0.021	–
CN(C)CCOC(=O)[C@@H]1Cc2ccccc2N1C(=O)CC[C@@H](NC(=O)OCc1ccccc1)C(=O)O	0.007	–
Cc1ccc(S(=O)(=O)N[C@H](CCC(=O)N2c3ccccc3C[C@H]2C(=O)O)C(=O)O)cc1	0.02	–
O=C(N[C@H](CCC(=O)N1C[C@H]2CCCC[C@H]2C[C@H]1C(=O)O)C(=O)O)OCc1ccccc1	0.017	–
NC(=O)[C@@H]1Cc2ccccc2N1C(=O)CC[C@@H](NC(=O)OCc1ccccc1)C(=O)O	0.16	–
O=C(N[C@H](CCC(=O)N1c2ccccc2CCC1C(=O)O)C(=O)O)OCc1ccccc1 (some centres undefined)	0.088	–
O=C(N[C@H](CCC(=O)N1c2ccccc2C[C@H]1C(=O)O)C(=O)O)c1ccccn1	0.057	–
N[C@H](CCC(=O)N1c2ccccc2C[C@H]1C(=O)O)C(=O)O	10	–
O=C(NCCCCC(NC(=O)OCc1ccccc1)C(=O)N[C@H](CCC(=O)N1c2ccccc2C[C@H]1C(=O)O)C(=O)O)OCc1ccccc1 (some centres undefined)	0.061	–
NCCCCC(N)C(=O)N[C@H](CCC(=O)N1c2ccccc2C[C@H]1C(=O)O)C(=O)O (some centres undefined)	0.188	–
O=C(O)[C@@H](CCC(=O)N1c2ccccc2C[C@H]1C(=O)O)NCc1ccccc1	0.3	–
O=C(CCc1ccccc1)N[C@H](CCC(=O)N1c2ccccc2C[C@H]1C(=O)O)C(=O)O	0.04	inhibition in vivo at 1 mg/kg (Rattus norvegicus [5]): 76%
